According to ChEMBL document CHEMBL4229424, “Design, synthesis and anticancer evaluation of acridine hydroxamic acid derivatives as dual Topo and HDAC inhibitors” (Bioorg Med Chem, 2018):
The source made the active and inactive calls. No cut-off for these calls is given here.

Legend:
[1] = test system: U-937; test: Antiproliferative activity against human U937 cells after 48 hrs by MTT assay; assay type: functional, cell-based; conditions: U-937, 48 h
[2] = molecular target: Histone deacetylase 1 (Homo sapiens, UniProt Q13547); test: Inhibition of HDAC1 (unknown origin) using Ac-peptide as substrate pretreated for 15 mins followed by substrate addition and measured after 1 hr by fluorescence assay
[3] = molecular target: T1, Protein deacetylase HDAC6 (Homo sapiens, UniProt Q9UBN7); test: Inhibition of HDAC6 (unknown origin) using Ac-peptide as substrate pretreated for 15 mins followed by substrate addition and measured after 1 hr by fluorescence assay
T1 sequence (Q9UBN7 whole entry): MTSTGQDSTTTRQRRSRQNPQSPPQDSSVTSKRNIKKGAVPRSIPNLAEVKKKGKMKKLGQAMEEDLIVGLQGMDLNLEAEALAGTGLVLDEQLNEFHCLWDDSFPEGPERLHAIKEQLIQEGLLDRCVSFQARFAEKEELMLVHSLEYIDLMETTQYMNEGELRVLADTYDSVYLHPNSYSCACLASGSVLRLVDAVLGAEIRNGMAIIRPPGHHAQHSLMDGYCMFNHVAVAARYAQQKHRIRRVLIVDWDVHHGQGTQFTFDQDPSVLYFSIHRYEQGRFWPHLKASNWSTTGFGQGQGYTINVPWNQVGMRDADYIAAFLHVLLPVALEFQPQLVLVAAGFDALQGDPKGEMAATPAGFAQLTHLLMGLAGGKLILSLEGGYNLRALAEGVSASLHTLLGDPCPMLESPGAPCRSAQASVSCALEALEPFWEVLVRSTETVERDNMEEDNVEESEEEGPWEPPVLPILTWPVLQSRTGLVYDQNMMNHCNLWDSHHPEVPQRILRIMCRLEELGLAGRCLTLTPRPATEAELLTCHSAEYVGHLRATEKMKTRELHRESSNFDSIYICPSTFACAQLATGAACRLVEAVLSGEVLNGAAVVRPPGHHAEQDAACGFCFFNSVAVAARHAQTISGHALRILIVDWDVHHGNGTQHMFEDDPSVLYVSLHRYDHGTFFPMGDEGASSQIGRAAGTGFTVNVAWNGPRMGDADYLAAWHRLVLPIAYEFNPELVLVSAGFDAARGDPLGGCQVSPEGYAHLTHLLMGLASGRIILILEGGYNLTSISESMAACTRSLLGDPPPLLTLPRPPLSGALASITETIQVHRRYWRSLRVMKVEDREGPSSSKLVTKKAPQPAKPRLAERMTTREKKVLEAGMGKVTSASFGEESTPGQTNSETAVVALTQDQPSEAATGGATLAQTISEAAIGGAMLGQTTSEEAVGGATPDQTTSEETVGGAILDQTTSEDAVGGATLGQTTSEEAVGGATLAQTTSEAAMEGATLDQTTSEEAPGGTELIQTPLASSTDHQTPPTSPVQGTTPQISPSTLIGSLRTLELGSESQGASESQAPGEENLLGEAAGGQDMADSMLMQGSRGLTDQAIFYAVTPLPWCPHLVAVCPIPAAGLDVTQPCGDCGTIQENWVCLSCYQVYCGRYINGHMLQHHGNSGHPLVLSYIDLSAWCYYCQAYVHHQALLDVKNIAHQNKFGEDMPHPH

[4] = molecular target: DNA topoisomerase 2-alpha (Homo sapiens) (UniProt P11388); test: Inhibition of human topoisomerase 2alpha expressed in Escherichia coli assessed as reduction in supercoiled pBR322 plasmid DNA relaxation at 50 to 100 uM after 10 to 15 mins by ethidium bromide staining based agarose gel electrophoresis
Procedure, shortened: (§1)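 Relaxation assay with 500 ng supercoiled pBR322 DNA and 1 unit of human Topo I or Topo II in reaction buffer (20 µL), run at 37 °C for 10-15 min. Reaction stopped with loading buffer, then 1% agarose gel in TAE at 80 V for 0.5 h. Gel stained with ethidium bromide and bands viewed under UV. Camptothecin (Topo I) and m-AMSA (Topo II) served as references.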

[5] = test system: MDA-MB-231; test: Antiproliferative activity against human MDA-MB-231 cells after 48 hrs by MTT assay; assay type: functional, cell-based; conditions: MDA-MB-231, 48 h
Procedure, shortened: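 Cells seeded at 5-10 × 10^3 per well and left 12 h at 37 °C, then given a range of concentrations (DMSO as blank) for 48 h. MTT (5 mg/mL) added for 4 h, formazan dissolved in DMSO, absorbance read at 490 nm. IC50 taken from dose-response curves of at least three independent experiments, mean ± SD.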

[6] = test system: HCT-116; test: Antiproliferative activity against human HCT116 cells after 48 hrs by MTT assay; assay type: functional, cell-based; conditions: HCT-116, 48 h
[7] = molecular target: T2, DNA topoisomerase 1 (Homo sapiens) (UniProt P11387); test: Inhibition of human topoisomerase 1 assessed as reduction in supercoiled pBR322 plasmid DNA relaxation at 100 uM after 10 to 15 mins by ethidium bromide staining based agarose gel electrophoresis; procedure, shortened: as §1
T2 sequence (whole entry): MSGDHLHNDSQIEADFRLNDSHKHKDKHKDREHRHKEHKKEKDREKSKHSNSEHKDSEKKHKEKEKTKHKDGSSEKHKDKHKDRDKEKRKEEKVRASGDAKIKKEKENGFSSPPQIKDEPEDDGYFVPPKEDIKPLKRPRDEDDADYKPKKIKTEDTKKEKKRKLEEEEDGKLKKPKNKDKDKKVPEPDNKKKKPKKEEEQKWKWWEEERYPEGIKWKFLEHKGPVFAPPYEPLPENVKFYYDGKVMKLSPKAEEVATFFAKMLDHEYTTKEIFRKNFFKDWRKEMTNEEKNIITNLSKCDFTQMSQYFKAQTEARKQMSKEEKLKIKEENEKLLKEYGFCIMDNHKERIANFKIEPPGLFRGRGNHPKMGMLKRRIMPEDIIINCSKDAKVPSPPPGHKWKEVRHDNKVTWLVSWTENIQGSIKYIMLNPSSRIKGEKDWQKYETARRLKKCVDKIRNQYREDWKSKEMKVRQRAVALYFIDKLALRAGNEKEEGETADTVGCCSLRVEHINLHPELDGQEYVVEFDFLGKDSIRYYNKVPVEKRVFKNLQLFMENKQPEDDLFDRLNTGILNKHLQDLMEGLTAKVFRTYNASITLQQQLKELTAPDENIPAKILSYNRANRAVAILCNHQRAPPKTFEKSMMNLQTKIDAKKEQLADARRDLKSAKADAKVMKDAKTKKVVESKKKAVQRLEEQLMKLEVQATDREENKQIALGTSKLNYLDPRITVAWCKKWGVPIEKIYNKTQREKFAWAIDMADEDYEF

[8] = test system: U-937; test: Induction of apoptosis in human U937 cells assessed as increase in cleaved caspase 8 levels up to 2.5 uM after 36 hrs by Western blot analysis; assay type: functional, cell-based
Procedure, shortened: (§2)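 U937 cells exposed to 0, 0.1, 0.5, 1 and 2.5 μM for 36 h. Cells lysed at 0 °C for 0.5 h, protein measured by BCA, and lysates run on 12% SDS-PAGE and transferred to PVDF. Blocking in 5% milk, primary antibodies (1:1000) at 4 °C overnight, HRP secondary for 2 h, ECL detection.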

[9] = test system: U-937; test: Induction of apoptosis in human U937 cells assessed as increase in cleaved caspase 7 levels up to 2.5 uM after 36 hrs by Western blot analysis; assay type: functional, cell-based; procedure, shortened: as §2
[10] = test system: U-937; test: Induction of apoptosis in human U937 cells assessed as increase in cleaved caspase 3 levels up to 2.5 uM after 36 hrs by Western blot analysis; assay type: functional, cell-based; procedure, shortened: as §2
[11] = test system: Calf thymus DNA; test: Binding affinity to calf thymus DNA assessed as assessed as bathochromic shift at 10 uM by UV-Vis absorption spectral analysis; assay type: nucleic-acid assay; conditions: Bos taurus
Procedure, shortened: (§3)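 Compound held at 10 μM and titrated with increasing calf thymus DNA in Tris-HCl buffer (pH 7.4). UV–visible absorption spectra recorded, and absorbance changes plotted against DNA concentration.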

[12] = test system: Calf thymus DNA; test: Binding affinity to calf thymus DNA by UV-Vis absorption spectral analysis; assay type: nucleic-acid assay; conditions: Bos taurus; procedure, shortened: as §3
[13] = test system: U-937; test: Induction of apoptosis in human U937 cells assessed as increase in cleaved caspase 9 levels up to 2.5 uM after 36 hrs by Western blot analysis; assay type: functional, cell-based; procedure, shortened: as §2
[14] = test system: Calf thymus DNA; test: Binding affinity to calf thymus DNA by fluorescence emission spectral analysis; assay type: nucleic-acid assay; conditions: Bos taurus
[15] = test system: Calf thymus DNA; test: Binding affinity to calf thymus DNA assessed as maximum absorption peak at 10 uM by UV-Vis absorption spectral analysis; assay type: nucleic-acid assay; conditions: Bos taurus; procedure, shortened: as §3

Chain of DNA topoisomerase 2-alpha (Homo sapiens) (P11388 whole entry): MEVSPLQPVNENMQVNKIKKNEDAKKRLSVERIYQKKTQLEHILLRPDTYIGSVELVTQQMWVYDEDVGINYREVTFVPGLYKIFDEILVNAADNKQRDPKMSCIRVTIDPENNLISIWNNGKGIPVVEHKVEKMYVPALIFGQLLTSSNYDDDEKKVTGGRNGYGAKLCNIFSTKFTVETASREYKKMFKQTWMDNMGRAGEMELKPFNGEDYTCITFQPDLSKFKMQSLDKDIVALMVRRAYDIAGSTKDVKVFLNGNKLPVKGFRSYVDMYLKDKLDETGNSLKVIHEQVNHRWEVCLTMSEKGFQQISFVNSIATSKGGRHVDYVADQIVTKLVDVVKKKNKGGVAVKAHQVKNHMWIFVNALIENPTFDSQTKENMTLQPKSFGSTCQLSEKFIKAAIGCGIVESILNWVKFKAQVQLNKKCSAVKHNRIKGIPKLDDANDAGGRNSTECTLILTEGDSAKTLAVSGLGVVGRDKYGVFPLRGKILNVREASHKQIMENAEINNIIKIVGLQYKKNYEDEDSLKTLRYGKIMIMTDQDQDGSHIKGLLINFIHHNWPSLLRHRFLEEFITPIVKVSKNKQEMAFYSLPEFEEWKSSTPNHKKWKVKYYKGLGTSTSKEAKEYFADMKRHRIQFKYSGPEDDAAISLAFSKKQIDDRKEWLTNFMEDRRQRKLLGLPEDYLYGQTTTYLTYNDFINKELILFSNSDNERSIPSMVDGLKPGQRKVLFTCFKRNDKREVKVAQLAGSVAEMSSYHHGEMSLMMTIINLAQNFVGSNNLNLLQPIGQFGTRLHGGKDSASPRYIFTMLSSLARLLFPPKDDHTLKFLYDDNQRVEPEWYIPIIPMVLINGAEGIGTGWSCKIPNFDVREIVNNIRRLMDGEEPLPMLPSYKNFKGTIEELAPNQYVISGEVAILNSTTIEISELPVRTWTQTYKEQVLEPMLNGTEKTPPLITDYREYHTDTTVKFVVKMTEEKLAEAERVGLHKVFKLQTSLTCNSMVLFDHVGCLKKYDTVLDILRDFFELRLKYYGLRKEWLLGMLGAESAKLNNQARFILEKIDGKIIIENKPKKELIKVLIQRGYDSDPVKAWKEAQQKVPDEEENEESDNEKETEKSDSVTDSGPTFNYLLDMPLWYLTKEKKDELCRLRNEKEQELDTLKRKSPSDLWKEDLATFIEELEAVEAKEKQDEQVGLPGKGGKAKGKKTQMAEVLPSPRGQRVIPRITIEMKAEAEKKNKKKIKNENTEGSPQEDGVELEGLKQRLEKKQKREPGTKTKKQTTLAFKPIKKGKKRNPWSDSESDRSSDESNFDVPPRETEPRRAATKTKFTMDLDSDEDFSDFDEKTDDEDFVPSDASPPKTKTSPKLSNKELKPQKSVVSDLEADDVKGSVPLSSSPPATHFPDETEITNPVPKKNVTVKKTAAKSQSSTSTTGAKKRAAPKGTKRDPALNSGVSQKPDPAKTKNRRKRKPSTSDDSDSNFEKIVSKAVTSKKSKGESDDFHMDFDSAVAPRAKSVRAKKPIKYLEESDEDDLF
Chain of Histone deacetylase 1 (Q13547 whole entry): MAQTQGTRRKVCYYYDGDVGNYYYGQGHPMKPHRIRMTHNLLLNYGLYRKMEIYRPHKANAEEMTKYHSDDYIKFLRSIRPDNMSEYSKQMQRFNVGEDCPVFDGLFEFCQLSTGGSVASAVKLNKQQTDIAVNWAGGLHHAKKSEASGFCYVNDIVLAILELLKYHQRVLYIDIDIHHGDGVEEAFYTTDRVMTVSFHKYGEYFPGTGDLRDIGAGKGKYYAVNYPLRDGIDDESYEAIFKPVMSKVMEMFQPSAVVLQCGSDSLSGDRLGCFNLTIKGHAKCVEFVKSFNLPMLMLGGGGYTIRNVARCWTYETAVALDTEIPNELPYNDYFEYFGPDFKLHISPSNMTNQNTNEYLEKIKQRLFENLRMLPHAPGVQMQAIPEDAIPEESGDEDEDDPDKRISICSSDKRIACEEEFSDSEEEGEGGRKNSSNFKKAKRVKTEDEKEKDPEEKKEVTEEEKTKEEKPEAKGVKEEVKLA

Compound	IC50 [1]	IC50 [2]	IC50 [3]	inhibition [4]	IC50 [5]	other results
COC(=O)CCc1ccc(Nc2c3ccccc3nc3ccccc23)cc1	3870 nM					
O=C(CCCCCCC(=O)Nc1ccccc1)NO [VORINOSTAT]					4930 nM	
O=C(CCc1ccc(Nc2c3ccccc3nc3ccccc23)cc1)NO	750 nM	134 nM	99.3 nM	Active	29100 nM	IC50 [6]: 1880 nM; inhibition [7]: Active
COc1ccc2nc3cc(Cl)ccc3c(Nc3cccc(-c4cn(CCCCCC(=O)NO)nn4)c3)c2c1	2940 nM	224 nM	13.3 nM	Active		
COc1ccc2nc3cc(Cl)ccc3c(Nc3ccc(-c4cn(CCCCCC(=O)NO)nn4)cc3)c2c1	3550 nM	306 nM	29 nM	Active		
COc1ccc2nc3cc(Cl)ccc3c(Nc3ccc(CCC(=O)NO)cc3)c2c1	1120 nM	66.2 nM	80.8 nM	Active		
O=C(CCCCCCn1cc(-c2ccc(Nc3c4ccccc4nc4ccccc34)cc2)nn1)NOC1CCCCO1 (configuration not stated)	21400 nM					
COc1cc(NS(C)(=O)=O)ccc1Nc1c2ccccc2nc2ccccc12 [AMSACRINE]				Active	10000 nM	IC50 [6]: < 1000 nM; Kb [12]: 1.36 ×10⁵ /M

Further lines, with some results ahead:

IC50 [1]	IC50 [2]	IC50 [3]	inhibition [4]	IC50 [5]	Compound	other results
1240 nM	5.1 nM	5 nM	Active		O=C(CCCCCCn1cc(-c2cccc(Nc3c4ccccc4nc4ccccc34)c2)nn1)NO	
2670 nM	14.1 nM	3.4 nM	Active		O=C(CCCCCn1cc(-c2cccc(Nc3c4ccccc4nc4ccccc34)c2)nn1)NO	
900 nM	3.9 nM	2.9 nM	Active	7090 nM	O=C(CCCCCCn1cc(-c2ccc(Nc3c4ccccc4nc4ccccc34)cc2)nn1)NO	Activity [8]: Active; Activity [9]: Active; Activity [10]: Active; IC50 [6]: 2110 nM; Activity [11]: Active; Kb [12]: 1.67 ×10⁵ /M; Activity [13]: Active; Kq [14]: 1.56 ×10⁵ /M; Activity [15]: 430 nm
1340 nM	8.2 nM	2.6 nM	Active		O=C(CCCCCn1cc(-c2ccc(Nc3c4ccccc4nc4ccccc34)cc2)nn1)NO	
